Test results published in the RNAGym collection of RNA variant scans (doi:10.1038/s41586-018-0170-7).

B1: tRNA (parent)
chain: GUUCCGUUGGCGUAAUGGUAACGCGUCUCCCUCCUAAGGAGAAGACUGCGGGUUCGAGUCCCGUACGGAACG

Variants of: B1
Test: yeast fitness, log relative to wild type (ln ratio); higher = fitter; tRNA-Arg(CCU), competitive growth, 37 C, 1 M NaCl
Procedure, shortened: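 Fitness is the natural log of a genotype's generation count divided by that of the wild type. A combinatorial library of tRNA-Arg(CCU) variants sat on a HIS3 centromeric plasmid in BY4742 lacking the chromosomal gene, from two independent transformations. Pools grew 4 generations in SC-HIS at 30 °C, then ~6.5 generations (~26.5 h) in SC-HIS 1M NaCl at 37 °C, with three outputs per input. Generations came from OD-scaled log2 output/input frequency, inverse-variance weighted across replicates, with variants counted by 125 bp paired-end Illumina sequencing.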

Variant | yeast fitness (ln)
ACUCCGUUGGCGUAAUGGUAACGCGUUUCCCUCCUAAGGAGACGACUGCGGGUUCGAGUCCCGUAUGGAGUG | -0.197
ACUCCGUUGGCGUAAUGGUAACGCGUUUCCCUCCUAAGGAGAAGAUUGCGGGUUCGAGUCCCGUAAGGGGUG | -0.294
ACUCCGUUGGCGUAAUGGUAACGCGUUUCCCUCCUAAGGAGAAGAUUGCGGGUUCGAGUCCCGUACGGAUCG | -0.127
ACUCCGUUGGCGUAAUGGUAACGCGUUUCCCUCCUAAGGAGAAGAUUGCGGGUUCGAGUCCCGUACGGAGCG | -0.0417
ACUCCGUUGGCGUAAUGGUAACGCGUCUCCCUCCUAAGGAGAAGAUUGCGGGUUCGAGUCCCGUACGGAGCG | -0.014
ACUCCGUUGGCGUAAUGGUAACGCGUCUCCCUCCUAAGGAGAAGAUUGCGGGUUCGAGUCCCGUACGGAUCG | -0.0782
ACUCCGUUGGCGUAAUGGUAACGCGUUUCCCUCCUAAGGAGACGACUGCGGGUUCGAGUCCCGUAUGGGUUG | -0.397
ACUCCGUUGGCGUAAUGGUAACGCGUUUCCCUCCUAAGGAGAAGACUGCGGGUUCGAGUCCCGUACGGAGUG | -0.0348
ACUCCGUUGGCGUAAUGGUAACGCGUUUCCCUCCUAAGGAGAAGACUGCGGGUUCGAGUCCCGUAUGGAUCG | -0.108
ACUCCGUUGGCGUAAUGGUAACGCGUUUCCCUCCUAAGGAGAAGACUGCGGGUUCGAGUCCCGUAUGGAGCG | -0.0715
ACUCCGUUGGCGUAAUGGUAACGCGUUUCCCUCCUAAGGAGAAGAUUGCGGGUUCGAGUCCCGUAAGGAUCG | 0.02
ACUCCGUUGGCGUAAUGGUAACGCGUUUCCCUCCUAAGGAGAAGAUUGCGGGUUCGAGUCCCGUACGGAGUG | -0.0196
ACUCCGUUGGCGUAAUGGUAACGCGUUUCCCUCCUAAGGAGAAGAUUGCGGGUUCGAGUCCCGUAAGGAAUG | -0.12
ACUCCGUUGGCGUAAUGGUAACGCGUCUCCCUCCUAAGGAGAAGAUUGCGGGUUCGAGUCCCGUAUGGGGUG | -0.0168
ACUCCGUUGGCGUAAUGGUAACGCGUCUCCCUCCUAAGGAGAAGAUUGCGGGUUCGAGUCCCGUACGGAACG | -0.0408
ACUCCGUUGGCGUAAUGGUAACGCGUUUCCCUCCUAAGGAGAAGAUUGCGGGUUCGAGUCCCGUACGGAAUG | -0.147
ACUCCGUUGGCGUAAUGGUAACGCGUUUCCCUCCUAAGGAGAAGAUUGCGGGUUCGAGUCCCGUACGGGUUG | -0.359
ACUCCGUUGGCGUAAUGGUAACGCGUCUCCCUCCUAAGGAGAAGAUUGCGGGUUCGAGUCCCGUACGGGUCG | -0.016
ACUCCGUUGGCGUAAUGGUAACGCGUCUCCCUCCUAAGGAGAAGAUUGCGGGUUCGAGUCCCGUACGGGGCG | -0.029
ACUCCGUUGGCGUAAUGGUAACGCGUUUCCCUCCUAAGGAGAAGACUGCGGGUUCGAGUCCCGUACGGGUUG | -0.351
ACUCCGUUGGCGUAAUGGUAACGCGUCUCCCUCCUAAGGAGAAGAUUGCGGGUUCGAGUCCCGUACGGGGUG | 0.00686
ACUCCGUUGGCGUAAUGGUAACGCGUUUCCCUCCUAAGGAGAAGACUGCGGGUUCGAGUCCCGUAAGGAGUG | -0.221
ACUCCGUUGGCGUAAUGGUAACGCGUUUCCCUCCUAAGGAGAAGAUUGCGGGUUCGAGUCCCGUAAGGAUUG | -0.15
ACUCCGUUGGCGUAAUGGUAACGCGUUUCCCUCCUAAGGAGAAGAUUGCGGGUUCGAGUCCCGUAAGGAGUG | -0.262
ACUCCGUUGGCGUAAUGGUAACGCGUUUCCCUCCUAAGGAGAAGAUUGCGGGUUCGAGUCCCGUACGGAUUG | -0.155

Variant | yeast fitness (ln)
ACUCCGUUGGCGUAAUGGUAACGCGUCUCCCUCCUAAGGAGAAGAUUGCGGGUUCGAGUCCCGUAUGGAGUG | -0.01
ACUCCGUUGGCGUAAUGGUAACGCGUCUCCCUCCUAAGGAGAAGAUUGCGGGUUCGAGUCCCGUACGGGUUG | -0.257
ACUCCGUUGGCGUAAUGGUAACGCGUUUCCCUCCUAAGGAGAAGAUUGCGGGUUCGAGUCCCGUAUGGGGUG | -0.174
ACUCCGUUGGCGUAAUGGUAACGCGUUUCCCUCCUAAGGAGAAGAUUGCGGGUUCGAGUCCCGUAUGGAGUG | -0.0522
ACUCCGUUGGCGUAAUGGUAACGCGUCUCCCUCCUAAGGAGAAGAUUGCGGGUUCGAGUCCCGUAAGGAUCG | -0.0262
ACUCCGUUGGCGUAAUGGUAACGCGUUUCCCUCCUAAGGAGAAGAUUGCGGGUUCGAGUCCCGUACGGGGUG | -0.0376
ACUCCGUUGGCGUAAUGGUAACGCGUUUCCCUCCUAAGGAGAAGACUGCGGGUUCGAGUCCCGUACGGAAUG | -0.238
ACUCCGUUGGCGUAAUGGUAACGCGUCUCCCUCCUAAGGAGAAGAUUGCGGGUUCGAGUCCCGUAUGGAGCG | -0.129
ACUCCGUUGGCGUAAUGGUAACGCGUCUCCCUCCUAAGGAGAAGAUUGCGGGUUCGAGUCCCGUAUGGAUCG | -0.0818
ACUCCGUUGGCGUAAUGGUAACGCGUUUCCCUCCUAAGGAGACGACUGCGGGUUCGAGUCCCGUAUGGGGUG | -0.21
ACUCCGUUGGCGUAAUGGUAACGCGUCUCCCUCCUAAGGAGAAGAUUGCGGGUUCGAGUCCCGUACGGAGUG | 0.000912
ACUCCGUUGGCGUAAUGGUAACGCGUUUCCCUCCUAAGGAGAAGACUGCGGGUUCGAGUCCCGUAUGGAACG | -0.191
ACUCCGUUGGCGUAAUGGUAACGCGUUUCCCUCCUAAGGAGAAGAUUGCGGGUUCGAGUCCCGUACGGGGCG | -0.122
ACUCCGUUGGCGUAAUGGUAACGCGUUUCCCUCCUAAGGAGAAGAUUGCGGGUUCGAGUCCCGUACGGGUCG | -0.0465
ACUCCGUUGGCGUAAUGGUAACGCGUUUCCCUCCUAAGGAGAAGAUUGCGGGUUCGAGUCCCGUACGGAACG | -0.00588
ACUCCGUUGGCGUAAUGGUAACGCGUCUCCCUCCUAAGGAGAAGAUUGCGGGUUCGAGUCCCGUAAGGAUUG | -0.0833
ACUCCGUUGGCGUAAUGGUAACGCGUCUCCCUCCUAAGGAGAAGAUUGCGGGUUCGAGUCCCGUAUGGGGCG | -0.127
ACUCCGUUGGCGUAAUGGUAACGCGUCUCCCUCCUAAGGAGAAGAUUGCGGGUUCGAGUCCCGUAUGGGUCG | -0.152
ACUCCGUUGGCGUAAUGGUAACGCGUCUCCCUCCUAAGGAGAAGAUUGCGGGUUCGAGUCCCGUAAGGGGUG | -0.273
ACUCCGUUGGCGUAAUGGUAACGCGUUUCCCUCCUAAGGAGAAGACUGCGGGUUCGAGUCCCGUAUGGGGCG | -0.313
ACUCCGUUGGCGUAAUGGUAACGCGUUUCCCUCCUAAGGAGAAGAUUGCGGGUUCGAGUCCCGUAUGGAAUG | -0.124
ACUCCGUUGGCGUAAUGGUAACGCGUUUCCCUCCUAAGGAGAAGAUUGCGGGUUCGAGUCCCGUAUGGGUCG | -0.184
ACUCCGUUGGCGUAAUGGUAACGCGUUUCCCUCCUAAGGAGAAGAUUGCGGGUUCGAGUCCCGUAUGGGGCG | -0.11
ACUCCGUUGGCGUAAUGGUAACGCGUUUCCCUCCUAAGGAGACGACUGCGGGUUCGAGUCCCGUACGGAAUG | -0.0487
ACUCCGUUGGCGUAAUGGUAACGCGUUUCCCUCCUAAGGAGAAGACUGCGGGUUCGAGUCCCGUAUGGAUUG | -0.256

Variant | yeast fitness (ln)
ACUCCGUUGGCGUAAUGGUAACGCGUUUCCCUCCUAAGGAGACGAUUGCGGGUUCGAGUCCCGUAUGGAAUG | -0.241
ACUCCGUUGGCGUAAUGGUAACGCGUUUCCCUCCUAAGGAGAAGACUGCGGGUUCGAGUCCCGUACGGAGCG | -0.0624
ACUCCGUUGGCGUAAUGGUAACGCGUUUCCCUCCUAAGGAGAAGACUGCGGGUUCGAGUCCCGUACGGAUCG | -0.0826
ACUCCGUUGGCGUAAUGGUAACGCGUCUCCCUCCUAAGGAGAAGAUUGCGGGUUCGAGUCCCGUACGGAUUG | -0.0299
ACUCCGUUGGCGUAAUGGUAACGCGUCUCCCUCCUAAGGAGAAGAUUGCGGGUUCGAGUCCCGUAUGGAACG | -0.00756
ACUCCGUUGGCGUAAUGGUAACGCGUUUCCCUCCUAAGGAGACGACUGCGGGUUCGAGUCCCGUAUGGAUCG | -0.179
ACUCCGUUGGCGUAAUGGUAACGCGUUUCCCUCCUAAGGAGAAGACUGCGGGUUCGAGUCCCGUACGGAUUG | -0.288
ACUCCGUUGGCGUAAUGGUAACGCGUUUCCCUCCUAAGGAGAAGACUGCGGGUUCGAGUCCCGUACGGGAUG | -0.131
ACUCCGUUGGCGUAAUGGUAACGCGUUUCCCUCCUAAGGAGAAGACUGCGGGUUCGAGUCCCGUAUGGGUUG | -0.54
ACUCCGUUGGCGUAAUGGUAACGCGUUUCCCUCCUAAGGAGACGAUUGCGGGUUCGAGUCCCGUACGGAAUG | -0.178
ACUCCGUUGGCGUAAUGGUAACGCGUUUCCCUCCUAAGGAGAAGACUGCGGGUUCGAGUCCCGUAUGGGGUG | -0.585
ACUCCGUUGGCGUAAUGGUAACGCGUUUCCCUCCUAAGGAGAAGAUUGCGGGUUCGAGUCCCGUAUGGAUUG | -0.147
ACUCCGUUGGCGUAAUGGUAACGCGUUUCCCUCCUAAGGAGAAGACUGCGGGUUCGAGUCCCGUAUGGAGUG | -0.127
ACUCCGUUGGCGUAAUGGUAACGCGUUUCCCUCCUAAGGAGAAGACUGCGGGUUCGAGUCCCGUAUGGAAUG | -0.33
ACUCCGUUGGCGUAAUGGUAACGCGUUUCCCUCCUAAGGAGAAGAUUGCGGGUUCGAGUCCCGUAUGGAUCG | -0.0209
ACUCCGUUGGCGUAAUGGUAACGCGUUUCCCUCCUAAGGAGAAGAUUGCGGGUUCGAGUCCCGUAUGGAGCG | -0.242
ACUCCGUUGGCGUAAUGGUAACGCGUUUCCCUCCUAAGGAGAAGAUUGCGGGUUCGAGUCCCGUACGGGAUG | -0.192
ACUCCGUUGGCGUAAUGGUAACGCGUCUCCCUCCUAAGGAGAAGAUUGCGGGUUCGAGUCCCGUAAGGAGUG | -0.124
ACUCCGUUGGCGUAAUGGUAACGCGUUUCCCUCCUAAGGAGAAGACUGCGGGUUCGAGUCCCGUACGGGGUG | -0.0512
ACUCCGUUGGCGUAAUGGUAACGCGUCUCCCUCCUAAGGAGAAGAUUGCGGGUUCGAGUCCCGUACGGGAUG | -0.134
ACUCCGUUGGCGUAAUGGUAACGCGUUUCCCUCCUAAGGAGACGACUGCGGGUUCGAGUCCCGUAAGGAUUG | -0.331
ACUCCGUUGGCGUAAUGGUAACGCGUUUCCCUCCUAAGGAGACGACUGCGGGUUCGAGUCCCGUAUGGAUUG | -0.244
ACUCCGUUGGCGUAAUGGUAACGCGUUUCCCUCCUAAGGAGAAGACUGCGGGUUCGAGUCCCGUACGGGUCG | -0.0698
ACUCCGUUGGCGUAAUGGUAACGCGUUUCCCUCCUAAGGAGAAGACUGCGGGUUCGAGUCCCGUACGGGGCG | -0.209
ACUCCGUUGGCGUAAUGGUAACGCGUUUCCCUCCUAAGGAGAAGAUUGCGGGUUCGAGUCCCGUAUGGAACG | -0.144
